In the library only some 1.4% were active in any assay of this set; here they are far more common.
GSK3 alpha inh: inhibitors of human GSK-3 alpha kinase; P49840; ADP-Glo luminescence, 60 min; inhibition, % at 10 µM; 320,000 tested, 0.1% active;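 active = more than half of replicates show inhibition above 20%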;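 note: GST-tagged GSK-3 alpha with peptide substrate and 25 µM ATP; 0% = DMSO neutral wells and 100% = GW8510 positive control wells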
STK33 inh: blocks human STK33 kinase activity; Q9BYT3; purified STK33, MBP phosphorylation, ADP-Glo luminescence; inhibition, % at 10 µM; 320,000 tested, 0.073% active; AID 2661;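 active = inhibition at or above 25%, using the most active replicate where run in duplicate; inactive = inhibition below 25%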
Target sequence (Q9BYT3 whole entry, looked up): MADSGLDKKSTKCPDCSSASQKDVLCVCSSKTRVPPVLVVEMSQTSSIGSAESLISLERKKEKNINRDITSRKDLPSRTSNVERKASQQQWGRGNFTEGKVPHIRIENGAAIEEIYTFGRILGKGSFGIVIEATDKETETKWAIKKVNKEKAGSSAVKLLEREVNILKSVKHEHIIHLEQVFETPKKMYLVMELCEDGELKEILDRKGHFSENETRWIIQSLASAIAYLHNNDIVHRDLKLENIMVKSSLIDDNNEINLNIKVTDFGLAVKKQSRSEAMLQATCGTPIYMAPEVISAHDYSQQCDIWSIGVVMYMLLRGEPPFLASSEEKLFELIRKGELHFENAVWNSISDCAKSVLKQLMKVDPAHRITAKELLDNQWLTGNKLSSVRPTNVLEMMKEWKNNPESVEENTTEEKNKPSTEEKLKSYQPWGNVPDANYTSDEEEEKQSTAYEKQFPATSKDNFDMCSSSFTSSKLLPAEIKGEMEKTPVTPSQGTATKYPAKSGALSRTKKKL
INS-1E GSIS act: GLuc luminescence reporter in INS-1E cells, primary screen for activators of glucose-dependent secretion of insulin; AID 743287; 370,000 tested, 0.61% active; activation, % at 16.6 µM; INS-1E GLuc reporter insulin secretion, 2-3 h;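 active = lowest replicate activation of at least 40%, so every replicate reaches that level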;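 note: 0% = median of neutral control wells and 100% = median of IBMX positive control wells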
CDK5 p35 inh: blocks human CDK5/p35 kinase activity; Q00535+Q15078; Recombinant CDK5/p35, ADP-Glo luminescence, 60 min; inhibition, % at 10 µM; 330,000 tested, 0.01% active; AID 488839;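 active = highest replicate inhibition of at least 50% and at least 75% of replicates reaching 50%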;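 note: plate controls were DMSO neutral control for no effect and GW8510 at 10 µM for full effect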
HIV Env fusion: HIV envelope-mediated fusion inhibition. HeLa-JRFL Env/CEM21 cell fusion, luciferase. inhibition, % at 12.3 µM. 360,000 tested, 1.1% active. AID 651610;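 active = mean replicate inhibition score of at least 50 and every replicate individually at or above 50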;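 note: 0% = plate neutral controls and 100% = maraviroc near 300 nM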
GSK3beta inhib: human GSK3beta kinase inhibition. GST-GSK3beta kinase, ADP-Glo luminescence, 60 min; hits give low values. 300,000 tested, 0.038% active. AID 2097. P49841. activity score (negative = inhibition), % at 10 µM;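 active = more than half of replicate wells score below -50%, meaning over 50% inhibition versus plate controls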;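 note: 0% = median DMSO wells and -100% = median GW8510 positive control wells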
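test system = GST-tagged human GSK3beta kinase, cell-free | reagent = 25 µM ATP with peptide substrate | dosing = one dose of 10 µM per compound | schedule = 60 min reaction, RT | detection = luminescent ADP-Glo measurement of ADP formed | control set = DMSO neutral wells and GW8510 at 20 µM as positive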
* hit, by the source's call; nt = not tested or not shown; ! = not confirmed by another sample; [ ] = another dose, or the depositor's remark.

SMILES | GSK3 alpha inh | STK33 inh | INS-1E GSIS act | CDK5 p35 inh | HIV Env fusion | GSK3beta inhib
CCOc1ccc(C(=O)Nc2cccc(C(=O)O)c2C)cc1Cl | 1 | -1 | 22 | -3 | 60* | -12
CCCN(C)C[C@H]1OCCCC[C@@H](C)Oc2ccc(NS(=O)(=O)c3ccc(C)cc3)cc2C(=O)N([C@H](C)CO)C[C@H]1C | nt | nt | -7 | nt | -123[16.7 µM] | nt
Cc1cc2nc(-c3ccc(Cl)cc3)c(Cc3ccsc3)n2c(C)c1Br | nt | nt | 100* | nt | -7 | nt
CC(C)NC(=O)Nc1ccc2c(c1)CC(=O)N([C@H](C)CO)C[C@H](C)[C@H](CN(C)S(=O)(=O)c1cccs1)O2 | nt | nt | -11 | nt | 60*[16.7 µM] | nt
COc1ccc(S(=O)(=O)Nc2ccc3c(c2)CC(=O)N([C@@H](C)CO)C[C@H](C)[C@H](CN(C)S(=O)(=O)c2c(C)noc2C)O3)cc1 | nt | nt | -1 | nt | 12[16.7 µM] | nt
Cc1ccccc1-c1ccc(C2[C@@H]3CN(S(=O)(=O)c4ccccc4C)C[C@H]2N3)cc1 (some centres not stated) | nt | nt | 179*! | nt | nt | nt
CN(Cc1c(C(=O)N/N=C/c2ccccc2O)nnn1-c1nonc1N)C1CCCCC1 | nt | nt | 518* | nt | -2 | nt
CCS(=O)(=O)N1[C@@H](CO)[C@@H](c2ccccc2)C12CN(C(=O)C1CC1)C2 | nt | nt | 17 | nt | nt | nt
C[C@@H]1CN([C@H](C)CO)C(=O)c2c(c3ccccc3n2C)-c2ccccc2CO[C@@H]1CN(C)Cc1ccc2c(c1)OCCN2C | nt | nt | 14 | nt | nt | nt
Cc1ccc(S(=O)(=O)N(C)C[C@H]2Oc3c(NS(=O)(=O)c4cn(C)cn4)cccc3C(=O)N([C@@H](C)CO)C[C@@H]2C)cc1 | nt | nt | 6 | nt | 19[16.7 µM] | nt
Cc1cccc(N2CCN(C(=O)c3cccc(S(=O)(=O)N4CCCCC4)c3)CC2)c1C | 0 | 0 | nt | -1 | 64* | nt
C[C@H](CO)N1C[C@H](C)[C@H](CN(C)S(=O)(=O)c2ccccc2)Oc2ccc(NC(=O)CCCCCC(=O)Nc3ccccc3N)cc2CC1=O | nt | nt | 0 | nt | 57*[16.7 µM] | nt
CCOc1nc(Nc2ccccc2F)nc(OCC)n1 | 3 | 0 | 62* | 0 | 2 | 3
CN1C(=O)C2(c3ccccc31)N(C)CC(c1ccccc1)C21SC(=S)N(Cc2ccco2)C1=O (configuration not stated) | 0 | 0 | -22 | -2 | 80* | 1
NS(=O)(=O)c1ccc(NC(=O)COC(=O)c2cn(-c3ccccc3)nc2-c2ccc(F)cc2)cc1 | 1 | 0 | 65* | -1 | -7 | -2
CSc1nc(Cl)cc(Nc2ccccc2N)n1 | 1 | -1 | 15 | 0 | 79* | 2
Cc1noc(C)c1CSc1nc2ccccc2c(=O)n1-c1ccc(Cl)cc1 | 0 | -1 | -40 | 3 | 62* | 2
C/C=C/c1cnc2c(c1)C(=O)N([C@@H](C)CO)C[C@@H](C)[C@H](CN(C)S(=O)(=O)c1cn(C)cn1)O2 | nt | nt | 8 | nt | nt | nt
COCCCn1c(C(=O)Nc2ccc3c(c2)OCO3)cc2c(=O)n3cccc(C)c3nc21 | nt | nt | -2 | nt | 64* | nt
C[C@H]1CCCCO[C@@H](CN(C)C(=O)CCCN(C)C)[C@@H](C)CN([C@@H](C)CO)C(=O)c2cc(NC(=O)C3CCCCC3)ccc2O1 | nt | nt | 3 | nt | 8[16.7 µM] | nt
CO[C@@H](CN(C)S(=O)(=O)c1ccc(Cl)cc1)[C@H](C)CN([C@@H](C)CO)S(=O)(=O)c1cccc(Cl)c1 | nt | nt | -31 | nt | 74*[16.7 µM] | nt
C[C@@H]1CN([C@H](C)CO)C(=O)c2cc(NS(=O)(=O)c3ccc(F)cc3)ccc2O[C@H]1CN(C)Cc1ccc(C(F)(F)F)cc1 | nt | nt | -22 | nt | 72*[16.7 µM] | nt
O=C(O)c1ccc2c(c1)S(=O)(=O)c1cc(Cl)ccc1C2=O | 74* | -2 | -11 | -1 | 6 | nt
C(=Cc1nc2ccccc2o1)c1ccc2c(c1)OCO2 | nt | nt | -3 | nt | 10 | nt
NS(=O)(=O)c1ccc(NC(=O)c2ccc(S(=O)(=O)N3CCc4ccccc43)cc2)cc1 | -4 | -2 | 1 | 2 | 18 | 1
Cc1nnn(-c2nonc2N)c1C(=O)N/N=C/c1cccc2ccccc12 | nt | -1 | 86* | 0 | -33 | -1
CCC(=O)N1CCC1(C)C(=O)Nc1cccc(OC)c1OC (configuration not stated) | nt | nt | nt | nt | 58* | nt
CNC(=O)NC(=O)CSc1nc(-c2cccs2)c(C#N)c(=O)[nH]1 | nt | nt | nt | 1 | 4 | -75*
COc1ccc2c3c(n(C)c2c1)[C@@H](CO)N(CC1CC1)CC31CCN(C(=O)Nc2ccc(F)cc2F)CC1 | nt | nt | 2 | nt | nt | nt
